Screens as filed in PubChem.
T cell modulator = T cell immune modulators affecting CD8 T cell-vesicle binding. 2C CD8+ T cell-vesicle binding, flow cytometry; stronger effect = lower value. response (vesicle binding), % at 7 µM. hit rate 0.068% among 330,000. AID 2052;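 active = response, share of CD8 T cells binding vesicles, and their 90th percentile fluorescence all below set limits, cut at about 80% in these data, passing the limit was not always enough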;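 note: values below 100% mean blocked vesicle binding to the CD8+ T cells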
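Material: 2C TCR transgenic mouse naive CD8+ T cells, MACS-purified. Also added: QL9-charged Drosophila Ld/ICAM-1/B7-1 vesicles. Timing: binding 1.5 h at 37 °C. Measured by: high-throughput flow cytometry with anti-B7-1 and anti-CD8 staining. Read-out: percent CD8+ FL2 mean versus row control. Controls: Unloaded micro-vesicles (low), QL9 vesicles with 0.7% DMSO (high).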
GASC-1 inh = human JMJD2C demethylase inhibition | inhibition, % at 2.35 µM | GST-JMJD2C(1-420) H3K9me3 demethylation, DELFIA europium | hit rate 0.069% among 330,000 | AID 2099 | Q9H3R0;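 active = more than half of a compound's replicate wells show inhibition beyond 50%, single wells judged on their own value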;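 note: signal counts dimethyl H3K9 product captured on neutravidin plate; 0% = median of DMSO wells and 100% = 0.3 times that DMSO median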
LANA-H2B inh = blocks KSHV LANA binding to histone H2A/H2B | hit rate 0.6% among 320,000 | cell-free LANA-H2A/H2B peptide, fluorescence polarization | inhibition, % (no concentration beside the values) | AID 2629 | Q9QR71; in the data active = inhibition mostly above about 10%, no sharp cut-off; inactive = mostly below about 6.7%
Target sequence (Q9QR71 whole entry, looked up): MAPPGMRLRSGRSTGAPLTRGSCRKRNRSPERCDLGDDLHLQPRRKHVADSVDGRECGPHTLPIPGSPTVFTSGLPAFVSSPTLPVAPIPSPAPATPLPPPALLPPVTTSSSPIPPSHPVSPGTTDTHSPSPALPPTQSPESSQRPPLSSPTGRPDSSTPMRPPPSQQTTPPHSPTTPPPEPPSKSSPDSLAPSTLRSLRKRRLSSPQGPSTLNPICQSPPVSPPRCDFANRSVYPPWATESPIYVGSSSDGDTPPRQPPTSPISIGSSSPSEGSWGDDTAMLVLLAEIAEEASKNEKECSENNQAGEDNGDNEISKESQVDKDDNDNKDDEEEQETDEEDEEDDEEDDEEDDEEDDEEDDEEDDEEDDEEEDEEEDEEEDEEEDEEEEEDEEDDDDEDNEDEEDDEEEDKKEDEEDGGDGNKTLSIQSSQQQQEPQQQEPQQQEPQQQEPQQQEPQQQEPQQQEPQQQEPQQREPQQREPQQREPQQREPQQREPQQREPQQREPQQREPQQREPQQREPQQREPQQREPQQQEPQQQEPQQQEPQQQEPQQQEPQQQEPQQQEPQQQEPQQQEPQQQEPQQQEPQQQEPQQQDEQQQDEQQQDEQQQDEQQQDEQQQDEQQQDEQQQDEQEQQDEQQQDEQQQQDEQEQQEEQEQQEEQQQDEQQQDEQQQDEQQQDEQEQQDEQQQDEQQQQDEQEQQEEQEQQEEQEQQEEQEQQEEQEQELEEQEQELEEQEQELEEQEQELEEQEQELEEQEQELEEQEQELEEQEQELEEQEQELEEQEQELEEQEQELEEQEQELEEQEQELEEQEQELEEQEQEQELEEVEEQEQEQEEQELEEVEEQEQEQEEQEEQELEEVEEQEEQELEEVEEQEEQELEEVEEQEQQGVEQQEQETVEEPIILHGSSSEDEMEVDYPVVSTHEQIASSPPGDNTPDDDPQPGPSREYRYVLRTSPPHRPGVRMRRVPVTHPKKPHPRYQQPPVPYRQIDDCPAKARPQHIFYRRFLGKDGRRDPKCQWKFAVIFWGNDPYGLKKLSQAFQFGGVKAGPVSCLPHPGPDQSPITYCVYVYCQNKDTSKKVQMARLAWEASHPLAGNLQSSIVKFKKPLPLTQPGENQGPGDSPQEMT
HDAC3 inhib = inhibitors of human histone deacetylase 3. O15379. recombinant HDAC3, fluorogenic peptide/trypsin coupled, fluorescence. inhibition, % at 8.3 µM. hit rate 0.15% among 320,000; in the data active = inhibition above about 26%, passing the limit was not always enough
Arrestin-AP2 inh = blocks beta-arrestin peptide binding to AP2 adaptin; FITC-arrestin peptide / GST-AP2 beads, flow cytometry; AP2 beta2 appendage carries R879A mutation; inhibition, % at 10 µM; hit rate 0.31% among 340,000; AID 504490;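 active = inhibition above a set limit, near 3 SD of compounds lacking own fluorescence, cut at about 54% in these data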;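 note: plate controls were DMSO wells for no effect and 5 µM unlabelled arrestin peptide for full effect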
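test system = AP2 appendage R879A on GSH beads | buffer or medium = PBS plus Tween 20 (0.05%) and BSA (0.1%) | incubation = 12 min plus 1 h, RT | detection = bead flow cytometry, FITC channel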
DSG3 Ab inh = human desmoglein-3 autoantibody binding inhibition | AID 588358 | binding (percent of control), % at 10 µM | hit rate 0.48% among 310,000 | DSG3-coupled beads, scFv-anti-DSG3-GFP binding, flow cytometry; stronger effect = lower value;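 active = binding more than 3 SD below its plate's average and above zero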;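 note: hits lower antibody fragment binding to DSG3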
Arr AP2 CP1 = human beta-arrestin and AP2 interaction inhibition, cherry pick; shares compounds with Arrestin-AP2 inh; GST-AP2 beads, FITC arrestin peptide binding, flow cytometry; GST-fused beta2-adaptin appendage, R879A mutant; inhibition, % at 10 µM; hit rate 2% among 1,300; AID 504908;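 active = inhibition above a set limit, roughly 3 SD of non-fluorescent compound noise, cut at about 38% in these data; inactive = inhibition at or below that limit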;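 note: loss of bead fluorescence from 50 nM FITC arrestin peptide bound to appendage; 0% = negative control wells and 100% = excess unlabelled arrestin peptide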
GST-FITC bead = GST-GSH bead binding interference, counter-screen | hit rate 2% among 1,300 | shares compounds with Arrestin-AP2 inh | inhibition, % at 10 µM | GST-fluorescein binding to GSH beads, fluorescence;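 active = inhibition above 50%, about 3 SD of the inhibition seen with non-fluorescent compounds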;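 note: fluorescein maleimide labelled GST captured on 4 micron glutathione beads; higher means more loss of bead fluorescence from quenching or blocked binding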
* = called active by the depositor; i = inactive; u = inconclusive; x = no result shown. Sampled rows, rich in hits. Any-hit rate of the full collection: about 1.6%.

SMILES	T cell modulator	GASC-1 inh	LANA-H2B inh	HDAC3 inhib	Arrestin-AP2 inh	DSG3 Ab inh	Arr AP2 CP1	GST-FITC bead
O=C(CN1C(=O)c2ccccc2S1(=O)=O)NCCc1ccc(F)cc1	670	4	-2	2	-7	104	x	x
c1ccc(-c2cnnc(SCc3cn4cccnc4n3)n2)cc1	252	-4	-7	0	60*	105	-2	-1
O=C(NC1CCCCC1)C1CCCN1C(=O)Nc1ccccc1 (stereo not drawn)	149	-4	0	u	-5	92	x	x
CC(C)c1ccc(C2CC(=O)c3cnc(N4CCc5ccccc5C4)nc3C2)cc1 (stereo not drawn)	135	-22	-2	-7	1	96	x	x
COc1ccc2c(c1OC)C(=O)N(c1ccc(C)c(C)c1)C2=O	309	4	-3	-3	26	82	x	x
CCOC(=O)CSc1nc2cc(OCC)ccc2cc1C#N	508	10	2	-1	40	106	x	x
CC(NC(=O)COC(=O)CN1C(=O)NC2(CCCC2)C1=O)c1ccc(F)cc1 (stereo not drawn)	x	x	x	x	0	108	x	x
CC(=O)Nc1ccc(NC(=O)CCCc2c[nH]c3ccccc23)cc1	176	19	2	-1	11	95	x	x
Cc1cc(OCC(=O)Nc2nccs2)c2c(C)cc(=O)oc2c1	293	48	-2	-3	60*	88	2	-1
Cc1ccc(NC(=S)N2CCC(O)CC2)c(C)c1	558	3	4	5	17	93	x	x
Cc1c(C(=O)NCCN2CCCC(O)C2)oc2c(F)cccc12 (stereo not drawn)	340	12	-2	x	58*	114	-11	-3
COc1ccc(S(=O)(=O)NCc2ccccn2)cc1C	x	x	x	x	x	101	x	x
COC(C/C=C\C(=O)[C@@H](C)OCc1ccccc1)OC	146	4	-6	8	x	x	x	x
Cn1c(N)c(C(=O)COC(=O)c2ccc(C(F)(F)F)cc2)c(=O)n(C)c1=O	423	5	-3	9	-11	93	-10	-4
O=C(Cn1nc(Cl)nc1Cl)c1ccccc1	330	-4	4	-3	55*	100	-1	-1
COc1cc(Cl)c(C)cc1NC(=O)c1ccc(S(C)(=O)=O)cc1	495	0	-1	1	55*	101	-5	-10
Cc1nnc(NC(=O)CCC(=O)NC2CCCCCCC2)s1	627	17	-1	-11	3	101	x	x
O=C(/C=C/c1ccco1)Nc1nnc(-c2ccco2)s1	337	i	0	3	23	98	x	x
O=C1CCCC2=C1C(c1cccs1)Nc1ccccc1N2 (stereo not drawn)	223	1	-1	1	70*	128	-4	-3
O=C(NCCN1CCOCC1)C1CCC(=O)N1Cc1ccc(F)cc1 (stereo not drawn)	432	2	0	1	-2	98	-5	1
Cc1ccc(/C=C/C(=O)O)cc1S(=O)(=O)N(C)CCO	220	-3	-3	-6	3	103	x	x
Oc1c(CNc2ccccc2)cc(COCc2ccccc2)c2cccnc12	496	x	x	x	55*	108	4	1
Cc1ccc(CN2C(=O)CCC2C(=O)NCCN2CCN(c3cccc(Cl)c3)CC2)cc1 (stereo not drawn)	187	0	-1	x	6	109	7	2
CCn1c(=O)n(CC)c2cc(N3CCCC3)c(NC(=O)c3cc(Br)ccc3OC)cc21	i	10	-5	-1	x	x	4	1
COc1ccc2c(c1OC)C(=O)N1N=C(c3ccc(Br)cc3)CC21 (stereo not drawn)	300	-3	4	-6	-4	87	x	x
SMILES	T cell modulator	GASC-1 inh	LANA-H2B inh	HDAC3 inhib	Arrestin-AP2 inh	DSG3 Ab inh	Arr AP2 CP1	GST-FITC bead
Cc1ccc2c(c1)C(=O)N1[C@H]3c4cc(Cl)ccc4OC[C@@H]3[C@H](c3ccccc3)[C@]1(C)C(=O)N2	191	39	1	6	7	96	x	x
CCCCCOc1ccc(NC(=O)C2OC3OC(C)(C)OC3C3OC(C)(C)OC23)cc1 (stereo not drawn)	131	-31	-6	-1	107*	85	0	10
O=C(CN1CCN(C(=O)C2CC2)CC1)Nc1cc(C(F)(F)F)cc(C(F)(F)F)c1	185	-3	-1	9	-2	113	x	x
COc1ccc(C(C(=O)NC2CCCC2)N(C(=O)c2csnn2)C2CCCC2)cc1 (stereo not drawn)	265	7	1	-4	-5	x	x	x
CC(C)c1ccc(NC(=O)[C@@H]2CCC(=O)N2C2OC(=O)c3ccccc32)cc1 (stereo partly drawn)	157	1	-3	3	11	99	x	x
Cc1nc(SCC(=O)NCCN2C(=O)CSC2=O)nc(C)c1C	120	-8	-9	4	18	92	x	x
Cc1cc(C)n(-c2ccc(NC(=O)C3CCCCN3C(=O)c3occc3C)cc2)n1 (stereo not drawn)	266	3	-5	4	0	106	x	x
COc1ccc(Br)cc1C(=O)Nc1ccccc1N1CCCC1	623	-6	4	3	-3	101	x	x
CC1(C)CC(CC(=O)O)CC(C)(C)N1	389	-19	0	4	-13	113	x	x
CCCOc1ccc(-c2c(C(=O)N/N=C/c3ccc(OC)cc3)nnn2-c2nonc2N)cc1	387	7	0	-19	3	x	x	x
CCN(CC)C(=O)c1cccc(NC(=O)C2=COCCO2)c1	327	-3	18*	4	68*	102	-12	-5
Cc1c(C(=O)NC(C)C)oc2c1-c1[nH]ncc1CC2	229	-6	-1	-11	104*	98	12	7
COc1ccc(NS(=O)(=O)c2cccc(C(=O)NCC3(N(C)C)CCCCC3)c2)cc1	474	-2	-1	3	55*	103	-4	-9
O=S(=O)(CCc1nc2ccccc2o1)c1ccc(Cl)c(Cl)c1	483	3	3	-1	91*	95	-10	-4
Cc1ccc(S(=O)(=O)N2CCOCC2)cc1NC(=O)CSc1nnc(C2CC2)n1C1CC1	397	-6	3	0	-4	x	x	x
N#Cc1ccc(-c2nnnn2-c2ccc3c(c2)OCO3)cc1	352	-1	1	3	1	101	x	x
CC(C)OC(=O)CSc1nc(Cc2ccccc2)nc2ccccc12	295	8	2	15	71*	95	-11	0
CCNC(=S)/N=C(\N)Nc1nc(C)c2cc(C)ccc2n1	427	2	-7	x	64*	119	-7	1
